Results of several laboratories.
Lines come from different studies, so protocols differ.
Target: Ephrin type-A receptor 1 (EPHA1, Homo sapiens, UniProt P21709)
Residues used in one study (P21709 26-976): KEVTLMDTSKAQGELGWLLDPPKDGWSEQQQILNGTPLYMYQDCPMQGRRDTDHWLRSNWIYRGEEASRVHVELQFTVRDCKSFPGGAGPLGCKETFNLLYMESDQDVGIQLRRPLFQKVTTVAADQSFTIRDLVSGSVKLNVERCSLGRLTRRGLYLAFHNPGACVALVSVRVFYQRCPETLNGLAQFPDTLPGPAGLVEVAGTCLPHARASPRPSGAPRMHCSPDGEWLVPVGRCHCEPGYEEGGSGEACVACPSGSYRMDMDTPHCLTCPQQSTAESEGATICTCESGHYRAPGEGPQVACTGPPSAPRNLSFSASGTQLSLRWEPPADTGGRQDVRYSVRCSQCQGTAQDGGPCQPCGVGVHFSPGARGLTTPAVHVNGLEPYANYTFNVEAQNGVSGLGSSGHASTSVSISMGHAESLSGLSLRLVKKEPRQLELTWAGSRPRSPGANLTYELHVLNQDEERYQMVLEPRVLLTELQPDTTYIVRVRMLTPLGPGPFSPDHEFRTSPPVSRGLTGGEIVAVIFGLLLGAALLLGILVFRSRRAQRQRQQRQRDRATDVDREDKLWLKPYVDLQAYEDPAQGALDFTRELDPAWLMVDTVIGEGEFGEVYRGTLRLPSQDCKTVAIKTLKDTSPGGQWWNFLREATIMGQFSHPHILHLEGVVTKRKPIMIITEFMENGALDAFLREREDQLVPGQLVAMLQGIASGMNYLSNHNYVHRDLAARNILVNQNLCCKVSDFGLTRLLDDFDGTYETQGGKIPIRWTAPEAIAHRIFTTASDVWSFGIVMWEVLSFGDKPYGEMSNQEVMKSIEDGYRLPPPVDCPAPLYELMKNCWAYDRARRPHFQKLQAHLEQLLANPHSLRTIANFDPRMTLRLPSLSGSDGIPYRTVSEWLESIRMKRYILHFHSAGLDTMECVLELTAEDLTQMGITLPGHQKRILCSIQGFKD

Structure (SMILES) | effect on | method | tested at | remaining binding [%]
C[C@@H]1CCN(c2nccc(-c3cnn4ncccc34)n2)C1 | binding | – | 1 µM | 100
CC(=O)N1CCC(c2ccc(C(=O)NC3=NCCN3)cc2C(F)(F)F)CC1 | cell-free assay | competition with immobilised ligand | 1 µM | 88
CN(c1nccc(-c2cnn3ncccc23)n1)C1CC1 | binding | – | 1 µM | 99
CCN1CCN(Cc2ccc(C(=O)Nc3ccc(C)c(Oc4ccc5c(c4)CC(=O)N5)c3)cc2C(F)(F)F)CC1 | binding | competition with immobilised ligand | 1 µM | 77
CC1CCCN1c1nccc(-c2cnn3ncccc23)n1 (centres unmarked) | binding | – | 1 µM | 96
C[C@@H](c1ccc(-n2cnc3c(N)ncnc32)cc1)N1CCc2nn(C)c(Cc3ccccc3)c2C1=O | binding | competition with immobilised ligand | 0.1 µM | 87
O=C(NCC1CCOCC1)c1n[nH]cc1NC(=O)c1c(F)cccc1F | binding | competition with immobilised ligand | 1 µM | 100
COc1cnc(Nc2cccc(S(N)(=O)=O)c2)nc1N1CCN(c2ccccc2)C(=O)C1 | binding | competition with immobilised ligand | 1 µM | 90
CN(C)c1nccc(-c2cnn3ncccc23)n1 | binding | – | 1 µM | 46
Nc1ncc2c(n1)-c1c([nH]c3ccc(C#CC4CC4)cc13)CCCC2 | binding | competition with immobilised ligand | 1 µM | 89
COc1ccc2cc(OCC3(C(=O)O)CN(C(=O)c4ccc(F)cc4)C3)ccc2c1 | cell-free assay | competition with immobilised ligand | 1 µM | 83
N[C@@H]1CCN(c2nccc(-c3cnn4ncccc34)n2)C1 | binding | – | 1 µM | 100
CNCc1ccccc1-c1csc([C@@H](C)Nc2nc(C)nc3cc(OC)c(OC)cc23)c1 | cell-free assay | competition with immobilised ligand | 1 µM | 79
Cc1cnc(Nc2ccc(C(=O)N3CCC(N4CCCC4)CC3)cc2)nc1-c1cc2ccccc2s1 | binding | competition with immobilised ligand | 1 µM | 3.9
Cc1nc(Cc2cccc(C(F)(F)F)c2)sc1-c1ccc(C(N)=O)nc1 | cell-free assay | competition with immobilised ligand | 1 µM | 81
O=C(c1ccc(Nc2nccc(-c3cc4ccccc4s3)n2)cc1)N1CCC(N2CCCC2)CC1 | binding | competition with immobilised ligand | 1 µM | 32
Cc1nccc(COC(=O)N2C[C@@H]3[C@@H](CNC(=O)c4ccc5[nH]nnc5c4)[C@@H]3C2)n1 | cell-free assay | competition with immobilised ligand | 1 µM | 100
CN(CCCC(F)(F)F)c1nccc(-c2cnn3ncccc23)n1 | binding | – | 1 µM | 76
CSc1cccnc1N1CCN(Cc2nc3ccccc3[nH]2)CC1 | cell-free assay | competition with immobilised ligand | 1 µM | 100
O=C(NCCCN1CCOCC1)c1ccc(Nc2ncc(Cl)c(-c3ccc(Cl)s3)n2)cc1 | binding | competition with immobilised ligand | 1 µM | 46
